Experimental findings from ChEMBL document CHEMBL2407056, “3-(Oxazolo[4,5-b]pyridin-2-yl)anilides as a novel class of potent inhibitors for the kinetoplastid Trypanosoma brucei, the causative agent for human African trypanosomiasis” (Eur J Med Chem, 2013) are described below.

In data set [1] the test system is Leishmania donovani. Nature of the data set: Antimicrobial activity against Leishmania donovani amastigote form infected in mouse peritoneal macrophage after 96 hrs by Giemsa staining method. The data set is classed as functional, organism-based. Summed up:
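Mouse peritoneal macrophages (4×10⁴/well, RPMI 1640 + 10% heat-inactivated FBS) infected after 24 h with 1.2×10⁵ axenic amastigotes; free parasites removed at 4 h, drug dilutions added next day. After 96 h, methanol fixation and 10% Giemsa staining; infected and non-infected macrophages counted, % reduction in parasite burden vs controls, IC50 by linear regression; miltefosine control.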

For data set [2], the system named is Leishmania donovani. Nature of the data set: Antimicrobial activity against Leishmania donovani MHOM/ET/67/L82 amastigote form after 70 hrs by Alamar blue assay. As to conditions: MHOM/ET/67/L82, 70 h. The class given is functional, organism-based. Put shortly:
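Axenic amastigotes grown at 37 °C in SM medium pH 5.4 with 10% heat-inactivated FBS, 5% CO2; 10⁵ parasites per well exposed to eleven 3-fold dilutions (100 to 0.002 µg/mL) for 70 h. Alamar Blue (resazurin) added for 2–4 h, fluorescence read at ex 536/em 588 nm. IC50 by linear regression from sigmoidal curves; miltefosine control.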
For orientation: Resazurin is reduced to fluorescent resorufin, in cell work by metabolically active cells.

The next data set relates to L6. In words: Cytotoxicity against rat L6 cells after 70 hrs by Alamar blue assay. The data set is classed as cell-based. As to conditions: L6, 70 h. Put shortly:
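4000 L-6 cells per well in RPMI 1640 with L-glutamine and 10% FBS. Eleven 3-fold dilutions from 100 to 0.002 µg/mL for 70 h; Alamar Blue 2 h, fluorescence at ex 536/em 588 nm. IC50 by linear regression from sigmoidal curves; podophyllotoxin control.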

The test system of the next data set is Plasmodium falciparum. In words: Antimicrobial activity against Plasmodium falciparum NF54 infected in human RBC after 48 hrs by [3H]hypoxanthine incorporation assay. The data set is classed as functional, organism-based. Summed up:
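Erythrocytic stage, drug-sensitive strain, in hypoxanthine-free RPMI 1640 with HEPES, NaHCO3, neomycin, Albumax, human A+ red cells at 2.5% haematocrit, 0.3% parasitaemia. Eleven 3-fold dilutions from 100 to 0.002 µg/mL; 37 °C, 4% CO2/3% O2/93% N2. ³H-hypoxanthine added at 48 h, further 24 h, then harvested and scintillation-counted. IC50 by linear regression; chloroquine control.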

The next data set concerns Trypanosoma cruzi. In words: Antitrypanosomal activity against Trypanosoma cruzi Tulahuen C2C4 amastigotes infected in rat L6 cells after 96 hrs by beta-galactosidase reporter gene assay. The data set is classed as functional, organism-based. As to conditions: Tulahuen C2C4, L6, 96 h. Put shortly:
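L-6 cells (2000/well, RPMI 1640 + 10% FBS, 2 mM L-glutamine) infected after 24 h with 5000 LacZ-expressing trypomastigotes. At 48 h the medium was replaced with eleven 3-fold drug dilutions (100 to 0.002 µg/mL). After 96 h, CPRG/Nonidet substrate added, colour read at 540 nm after 2–6 h. IC50 by linear regression from sigmoidal curves; benznidazole control.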
(A reporter such as luciferase makes a cellular process visible.)

Data set [3] can be described thus: Selectivity index, ratio of IC50 for HEK293 cells to IC50 for Trypanosoma brucei brucei 427 bloodstream form. As to conditions: human, read-out: Ratio IC50. The class given is toxicity, cell-based. Put shortly:
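HEK293 cells (55 µL of 72,727 cells/mL in DMEM + 10% FCS) in 384-well plates, 24 h at 37 °C/5% CO2. Drug diluted 1:21 from DMSO, final 83.34 to 0.0004 µM, 48 h. […] SI relative to T. b. brucei.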

For data set [4], the system named is Trypanosoma brucei rhodesiense. In words: Antitrypanosomal activity against Trypanosoma brucei rhodesiense STIB 900 bloodstream form after 70 hrs by Alamar blue assay. The class given is functional, organism-based. The conditions noted are these: STIB 900, 70 h. Put shortly:
(§1)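 Bloodstream forms (4×10³/well) in MEM with 25 mM HEPES, extra glucose, non-essential amino acids, 0.2 mM 2-mercaptoethanol, 1 mM pyruvate and 15% heat-inactivated horse serum. Eleven 3-fold dilutions from 100 to 0.002 µg/mL, 70 h at 37 °C/5% CO2; Alamar Blue 2 h, fluorescence at ex 536/em 588 nm; IC50 by linear regression; melarsoprol control. SI relative to L6 cells.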

In data set [5] the test system is Trypanosoma brucei brucei. Nature of the data set: Antitrypanosomal activity against Trypanosoma brucei brucei 427 bloodstream form after 48 hrs by Alamar blue assay. The class given is functional, organism-based. The conditions noted are these: Trypanosoma brucei, 427, 48 h. Summed up:
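Bloodstream parasites in 384-well plates, 24 h preincubation at 37 °C/5% CO2. DMSO dilutions diluted 1:21 in DMEM and added to give final 41.67 to 0.0004 µM; 48 h incubation. 70% Alamar Blue in HMI-9 + 10% FCS added, 2 h at 37 °C then 22 h at room temperature; read at ex 535/em 590 nm.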

Data set [6] can be described thus: Selectivity index, ratio of IC50 for rat L6 cells to IC50 for Trypanosoma brucei rhodesiense STIB 900 bloodstream form. As to conditions: read-out: Ratio IC50. The data set is classed as toxicity, cell-based. Put shortly: as §1
Data set [7] is described as follows: Intrinsic clearance in human liver microsomes at 1 uM after 60 mins by LC-MS analysis. The class given is ADME, Microsome. As to conditions: read-out: CLH. Put shortly: (§2)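 Compound at 1 µM final (1 in 500 dilution of stock) incubated at 37 °C with human liver microsomes in 0.1 M phosphate buffer pH 7.4, 0.4 mg/mL protein. First-order depletion rate from exponential decay fit used to derive in vitro CLint and half-life; predicted hepatic extraction ratio from scaled CLint with liver blood flow 20.7 mL/min/kg.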

The nature of data set [8]: Kinetic solubility of the compound in phosphate buffer at pH 6.5 by nephelometry. The class given is physicochemical. The conditions noted are these: read-out: Kinetic_solubility. Put shortly:
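DMSO stocks spiked into pH 6.5 phosphate buffer or 0.01 M HCl (about pH 2.0), final DMSO 1% (v/v). Solubility range determined by nephelometry.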

Data set [9] in a line: Half life in human liver microsomes at 1 uM by LC-MS analysis. The class given is ADME, Microsome. Summed up:
as §2

A short description of data set [10]: Partition coefficient, log D of the compound at pH 7.4 by HPLC analysis. The data set is classed as physicochemical. The conditions noted are these: octanol/water. Summed up:
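Chromatographic gradient HPLC: mobile phase 50 mM ammonium acetate pH 7.4 (or ammonium formate pH 3.0) with an acetonitrile gradient of 0–100% over 10 min; UV detection at 220 and 254 nm.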

Data set [11] can be described thus: Kinetic solubility of the compound in phosphate buffer at pH 2 by nephelometry. The class given is physicochemical. As to conditions: read-out: Kinetic_solubility.
Data set [12] can be described thus: Selectivity index, ratio of IC50 for rat L6 cells to IC50 for Trypanosoma cruzi Tulahuen C2C4 amastigote stage. The class given is toxicity, cell-based. As to conditions: read-out: Ratio IC50.

Broadly, the EC50 is the concentration needed to bring the measured effect to its halfway point. Read a low EC50 as higher potency in that assay. The term IC50 denotes the midpoint of a concentration-inhibition curve. By half-life is commonly meant how long it takes for the measured level to halve. A lower half-life goes with rapid decline. The logD is lipophilicity at a set pH, counting ionised and neutral species.

Molecules are shown by their SMILES. Converted amounts (≈) assume the structure as drawn.

`CCCCCCCCCCCCCCCCOP(=O)([O-])OCC[N+](C)(C)C` [MILTEFOSINE]: the EC50 with Leishmania donovani [1] was found to be 1670 nM; in the data set with Leishmania donovani [2], 490 nM.
As for `O=C(Nc1ccc(Cl)c(-c2nc3ncccc3o2)c1)c1ccccc1`, the 50% inhibitory concentration (IC50) with L6 turned out to be 51000 nM; in the data set with Leishmania donovani [1], 37000 nM; with Leishmania donovani [2], 6100 nM; in the data set on Plasmodium falciparum it was 6900 nM; with Trypanosoma cruzi it was 2900 nM; in [4], 4200 nM. Besides, the midpoint of inhibition in [5], the IC50, lay at 1500 nM. In addition, the selectivity ratio in data set [3] came out at 54.
For `O=C(Nc1ccc(Cl)c(-c2nc3ncccc3o2)c1)c1ccoc1`, the 50% inhibitory concentration (IC50) with L6 was 65000 nM; in the data set on Leishmania donovani [1], 12000 nM; in the data set with Leishmania donovani [2], 340 nM; with Plasmodium falciparum it was 4900 nM; in the data set on Trypanosoma cruzi, 260 nM; in data set [4], 91 nM. In [5], this molecule had an IC50 of 300 nM. Further, the figures for the selectivity ratio in [6] and in [3] were more than 700 and 160, respectively.
For the molecule `O=C(Nc1ccc(Cl)c(-c2nc3ncccc3o2)c1)c1cscn1`, the concentration for half-maximal inhibition (IC50) was 235000 nM in the data set with L6; more than 84000 nM with Leishmania donovani [1]; 4800 nM in the data set with Leishmania donovani [2]; 7700 nM with Plasmodium falciparum; 2300 nM in the data set on Trypanosoma cruzi; 1100 nM in data set [4]. In [5], this molecule gave an IC50 of 1800 nM. Also, the selectivity ratio in data set [3] worked out at 39.
As to `O=C(Nc1ccc(Cl)c(-c2nc3ncccc3o2)c1)c1ccco1`, the microsomal CLint at 1 µM in [7] is 258 µL/min/mg. In addition, the solubility kinetic in [8] and in [11] was 1.6 µg/mL (≈ 4.71 µM) throughout. This molecule yielded a half-life at 1 µM in data set [9] of 7 min. Further, the log distribution coefficient (logD) in data set [10] was found to be 2.7. Also, the half-inhibitory concentration (IC50) in the data set on L6 turned out to be 23000 nM; in the data set on Leishmania donovani [2] it was 1800 nM; with Plasmodium falciparum, 7800 nM; with Trypanosoma cruzi it was 230 nM; in data set [4] it was 590 nM; in data set [5] it was 220 nM. Moreover, the selectivity ratio is 99 in data set [12], 39 in [6] and more than 345 in [3].
